The record followed here is PubChem BioAssay AID743247 (Broad Institute, 2014).

Hit rate of the full screen: of about 350,000 compounds, about 300 (0.086%) were called active. Shown is part of a subset that was picked to be rich in actives. Unmarked numbers belong to inactive results.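 The calls were made as follows: active = mean inhibition across replicates of 30% or more, regardless of how many single replicates reach that level; inconclusive = mean under 30% yet at least half of replicates reach 30%; inactive = the rest.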

A short description of the assay: blockers of fibronectin fibrillogenesis by fibroblasts – AH1F cells, Alexa488-fibronectin fluorescence, plate reader, primary screen (AID 743247).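 Also: positive control wells lacked labelled fibronectin entirely.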 The conditions noted are these: Alexa488-fibronectin deposition fluorescence, overnight, at 12.6 µM, stronger effect = higher value. The method, boiled down: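 Material: AH1F fibroblast monolayer depositing Alexa488-labelled fibronectin into matrix | Input: 10000 AH1F cells/well | Medium: DMEM plus 2% serum, read in PBS | Reagent: Alexa488-fibronectin, 24 nM final in well | Compound dosing: One dose per compound, pinned | Schedule: 1 h adhesion, overnight exposure | Measured by: Fluorescence at 485 nm excitation, 525 nm emission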
Regarding `CNC(=O)C[C@@H]1CC[C@@H]2[C@H](COc3ccc(NC(=O)c4cccs4)cc3C(=O)N2C)O1`, the inhibition was -9.79%. `COc1ccc2c3c(n(C)c2c1)[C@H](CO)NCC31CN(Cc2cc(F)ccc2F)C1`: the inhibition is -4.09%. Under `CO[C@@H]1CN(C)C(=O)c2cc(NC(=O)C3CC3)ccc2OC[C@@H](C)N(C(=O)NC(C)C)C[C@@H]1C` stands -0.851%. Under `CNC[C@H]1Oc2ccc(NC(=O)NC(C)C)cc2C(=O)N(C)C[C@@H]1C` stands -10.1%; under `C=C(C)C[C@H]1CCn2cc(nn2)COCCNC1=O`, -4.67%; under `C[C@@H]1CN([C@@H](C)CO)C(=O)Cc2cc(NC(=O)Nc3ccc4c(c3)OCO4)ccc2O[C@H]1CN(C)S(=O)(=O)c1ccccc1`, 0.36%. Under `C[C@H]1CN([C@@H](C)CO)C(=O)c2cccc(NC(=O)CCCCCC(=O)Nc3ccccc3N)c2O[C@@H]1CN(C)C(=O)NC1CCCCC1` stands 17%. `Cc1cccc(NC(=O)c2nc(S(=O)(=O)Cc3ccccc3)ncc2Cl)c1`: the inhibition is 20.9%. Under `CC(C)NC(=O)N(C)C[C@H]1Oc2ccc(N(C)C)cc2CC(=O)N(C)C[C@@H]1C` stands -2.09%; under `O=C(C1CCC1)N1CC(=O)N2[C@H](CO)[C@H](c3ccc(C#CCc4ccccc4)cc3)[C@@H]2C1`, -13.2%.

`O=C1N[C@H](Cc2ccccc2)COCc2cn(nn2)CC[C@@H]1Cc1ccc(-c2ccccc2)cc1`: the inhibition is 7.74%. Under `CC(=O)N1[C@H](CO)[C@@H](c2ccc(-c3ccc(F)cc3)cc2)[C@H]1CNC(=O)C1CC1` stands -16%; under `Cc1cccc(-n2ncc3c(=O)[nH]c(SCC(=O)Nc4cc(C)on4)nc32)c1`, -0.734%; under `CCc1nc2c(OCCc3cccc(OC)c3)cccn2c1N(C)C(=O)c1ccc(C)cc1`, 30.8% (active). Under `COc1ccc(S(=O)(=O)N2C[C@@H](O)COC[C@H]3O[C@@H](CC(=O)NCCN4CCCCC4)CC[C@@H]32)cc1` stands -7.51%. Under `COc1ccc([C@@H]2C/C=C\C[C@@H](c3ccc4c(c3)OCO4)NC(=O)CCC(=O)N2)c(OC)c1` stands 8.56%; under `COc1ccccc1NC(=O)N[C@H]1CC[C@H](CCNC(=O)Cc2ccccn2)O[C@@H]1CO`, 1.21%.

Consider `C[C@H](CO)N1C[C@H](C)[C@@H](CN(C)C(=O)Cc2ccccn2)Oc2cc(-c3cccc(C(=O)N(C)C)c3)ccc2S1(=O)=O`, for which the inhibition is 3.4%. With `COc1cccc(C#Cc2ccc3c(c2)[C@@H]2[C@@H](CCN2S(=O)(=O)c2ccc(C)cc2)[C@@H](CO)N3)c1`, the inhibition was 2.44%.

For the molecule `O=C1C[C@@H](c2ccccc2)C(=O)N[C@H](c2ccc(F)cc2)C/C=C\CCN1`, the inhibition is -8.29%. As to `COc1ccc(NC(=O)N2C[C@H](O)COC[C@H]3O[C@@H](CC(=O)N4CCN(C)CC4)CC[C@@H]32)cc1`, the inhibition was -2.89%. Under `NC(c1ccccc1)c1csc(NC(=O)Nc2cccc(C(F)(F)F)c2)n1` (configuration not stated) stands 0.914%; under `O=C1NCCOCc2cn(nn2)CC[C@@H]1Cc1ccccc1`, -3.44%. Under `C[C@@H](NC(=O)C[C@@H]1C[C@H]2c3cc(NC(=O)C4CCC4)ccc3O[C@H]2[C@@H](CO)O1)c1ccccc1` stands 17.4%. In the case of `COCC(=O)N1CC2(CN(S(C)(=O)=O)C2)c2c(n(C)c3cc(OC)ccc23)[C@@H]1CO`, the inhibition is -4.29%.

Consider `COc1ccc2c3c(n(C)c2c1)[C@H](CO)N(C)CC31CN(S(=O)(=O)c2cccc(C)c2)C1`, for which the inhibition was 11.9%. Under `CN1c2ccc(-c3cccc(C#N)c3)cc2[C@@H]2[C@@H](CCN2C(=O)NC2CCCCC2)[C@@H]1CO` stands -3.13%; under `CCC(=O)N(C)C[C@H]1Oc2ncc(-c3ccc(C#N)cc3)cc2C(=O)N([C@@H](C)CO)C[C@H]1C`, -1.88%; under `CCC(=O)Nc1ccc2c(c1)C(=O)N(C)C[C@H](OC)[C@@H](C)CN(Cc1nccs1)[C@H](C)CO2`, 8.21%. On to `CC(=O)N1[C@H](CNC(=O)CN(C)C)[C@H](c2ccc(C3=CCCC3)cc2)[C@@H]1CO`, for which the inhibition was 13.6%.

For `O=C(C1CCOCC1)N1CC(=O)N2[C@H](CO)[C@@H](c3ccc(C#CC4CCCC4)cc3)[C@H]2C1`, the inhibition is -4.97%. Under `Cc1ccc(S(=O)(=O)Nc2ccc3c(c2)C(=O)N([C@@H](C)CO)C[C@@H](C)[C@@H](CN(C)Cc2ccc(C(F)(F)F)cc2)OCCCC[C@@H](C)O3)cc1` stands 7.11%; under `C[C@@H]1COCc2cnnn2CC[C@H](Cc2ccccc2)C(=O)N1`, -8.72%; under `CS(=O)(=O)N1C[C@@H]2C(c3ccccc3)[C@H](C1)N2CC(F)(F)F` (some centres not stated), -13.1%. Under `CN1C(=O)c2cc(NC(=O)Cc3ccccc3)ccc2OC[C@H]2O[C@H](CC(=O)NCc3ccc(Cl)cc3)CC[C@H]21` stands 1.06%; under `CN(C)C(=O)c1ccc(-c2ccc(C3[C@@H]4CN(S(=O)(=O)c5cccc(Cl)c5)C[C@H]3N4)cc2)cc1` (some centres not stated), -2.13%. Under `COc1ccccc1NC(=O)N1[C@@H]2CNC[C@H]1C2c1ccc(-c2ccccc2C)cc1` (some centres not stated) stands -3.3%. On to `Cc1cccc(CS(=O)(=O)c2ncc(Cl)c(C(=O)Nc3ccc(F)cc3)n2)c1`, for which the inhibition is 34.8% (active). Under `O=C(C[C@H]1C=C[C@@H](NC(=O)c2ccc(F)cc2)[C@@H](CO)O1)NCCc1ccncc1` stands 10.9%; under `CC(=O)N(C)C[C@@H]1Oc2ccc(NC(=O)NC(C)C)cc2C(=O)N(C)C[C@H]1C`, 0.044%.

For `C[C@@H]1CN(C)C(=O)c2cccc(N(C)C)c2O[C@H]1CN(C)S(C)(=O)=O`, the inhibition is -2.39%. On to `O=C(C[C@@H]1CC[C@@H]2[C@H](COC[C@@H](O)CN2C(=O)c2ccccc2F)O1)N1CCOCC1`, for which the inhibition is -11.5%. Under `C[C@H](CO)N1C[C@H](C)[C@H](CN(C)Cc2ccc(C(F)(F)F)cc2)OCCCC[C@H](C)Oc2ccc(NS(=O)(=O)c3ccc(Cl)cc3)cc2C1=O` stands -21%; under `O=C(OCC(O)C(O)COC(=O)c1ccccc1)c1ccccc1` (configuration not stated), 2.45% (active); under `CO[C@@H]1CN(C)C(=O)c2cc(NC(=O)c3cccc(Oc4ccccc4)c3)ccc2OC[C@H](C)NC[C@@H]1C`, 15.5%. Regarding `CO[C@H]1CN(C)C(=O)c2ccc(NC(=O)C3CCC3)cc2OC[C@H](C)NC[C@@H]1C`, the inhibition is 4.29%. For `CO[C@H]1CN(C)C(=O)c2ccc(NC(=O)C3CC3)cc2OC[C@@H](C)N(C(=O)c2ccccn2)C[C@@H]1C`, the inhibition is 2.68%. Under `CC[C@@H]1CC=CC[C@H](C)Oc2ccccc2C(=O)N(C)[C@H](Cc2ccccc2)C(=O)N1` (mixture of isomers) stands -1.05%. As to `CC(C)C#Cc1ccc2c(c1)O[C@@H](CN(C)C(=O)C1CCC1)[C@@H](C)CN([C@@H](C)CO)S2(=O)=O`, the inhibition was -2.23%. `CC(C)NC(=O)N(C)C[C@H]1Oc2ccc(N)cc2C(=O)N(C)C[C@@H]1C`: the inhibition was 0.428%. For `CNC[C@H]1Oc2ccc(NC(=O)Nc3ccc(F)cc3)cc2C(=O)N([C@@H](C)CO)C[C@@H]1C`, the inhibition is -0.84%.

`O=C(C[C@@H]1CC[C@H](NC(=O)C2CCC2)[C@@H](CO)O1)NC1CCCCC1`: the inhibition was -5.05%. `O=C1[C@H](Cc2ccc(C(F)(F)F)cc2)CCn2nncc2COC[C@@H]2CCCCN12`: the inhibition was 4.17%. Under `O=C(CCN1CCN(C/C=C/c2ccccc2)CC1)Nc1ccccc1Cl` stands 15.1%. Under `CO[C@H]1CN(C)C(=O)c2cc(NS(=O)(=O)c3ccccc3)ccc2OC[C@@H](C)N(Cc2nccs2)C[C@@H]1C` stands -0.524%; under `CCc1nc2c(OCCOc3ccccc3)cccn2c1N(C)C(=O)c1ccc(OC)cc1`, 5.55%; under `COc1ccc(-c2ccc3c(c2)[C@@H]2[C@@H](CCN2C(=O)NC2CCCC2)[C@@H](CO)N3C)cc1`, 5.47%. Under `CC(C)NC(=O)N[C@@H]1CC[C@H](CC(=O)NC2Cc3ccccc3C2)O[C@H]1CO` stands 10.9%. With `CO[C@@H]1CN(C)C(=O)c2cc(NC(=O)C3CC3)ccc2OC[C@H](C)N(C(=O)CN(C)C)C[C@H]1C`, the inhibition was -1.48%. In the case of `CCCNC(=O)Nc1ccc2c(c1)C(=O)N(C)C[C@@H](OC)[C@@H](C)CN(Cc1ccccn1)[C@@H](C)CO2`, the inhibition is 0.86%. As for `O=C(C[C@H]1CC[C@@H]2[C@H](COC[C@@H](O)CN2CC2CC2)O1)NCC1CC1`, the inhibition was -7.99%.

On to `CO[C@H]1CN(C)C(=O)c2ccc(NC(C)=O)cc2OC[C@@H](C)N(C(=O)c2ccncc2)C[C@@H]1C`, for which the inhibition was -5.05%. Take `COC(=O)C[C@H]1CC[C@@H]2[C@@H](COc3ccc(NC(=O)Nc4ccc(Cl)cc4)cc3C(=O)N2C)O1`: the inhibition is -17.5%.

For `COc1ccc(Nc2nc(N)nc(CSC(=S)N3CCC(C)CC3)n2)cc1`, the inhibition is 4.46%. On to `C[C@@H]1CN([C@@H](C)CO)C(=O)c2c(c3ccccc3n2C)-c2ccccc2CO[C@H]1CN(C)C(=O)N[C@H](C)c1ccccc1`, for which the inhibition is -3.56%. Under `COC(=O)c1nc(NC(=O)c2ccccc2)n[nH]1` stands 5.02%.

Consider `C[C@H]1CCCCO[C@@H](CN(C)C(=O)Nc2ccccc2)[C@@H](C)CN([C@@H](C)CO)C(=O)c2cc(NC(=O)CCC(F)(F)F)ccc2O1`, for which the inhibition was -5.23%.

In general, inhibition refers to the change of the read-out against control, counted positive when it falls.
